Measured values: paper PMC6445238 (Drug Design, Development and Therapy, 2019)
Entries after “also recorded” stand apart in the source; their conditions may differ.

Assays:
[1] = Multiple ascending dose; type: in vivo, human; conditions: for CSF KM-819 concentration: day 7, 1 hour postdose
Outline: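 Plasma was sampled on day 1 predose and at 0.25–12 h, on days 2–6 predose, and on day 7 predose and at 0.25–24 h. CSF was taken by lumbar puncture on day 1 predose and on day 7, 1 h after the last dose. Plasma was measured by UPLC-MS/MS with a deuterated internal standard, linear over 2–20,000 ng/mL (LOQ 2 ng/mL). Parameters came from non-compartmental analysis. Accumulation index = day 7 AUCtau and Cmax,ss over day 1 AUC0–24 and Cmax.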

[2] = Single ascending dose; type: in vivo, human
Outline: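 After a single oral dose, plasma was sampled predose and at 0.25–72 h, and urine was collected over 0–24 h. Samples were mixed with DMSO and a deuterated internal standard, extracted with methanol, diluted with 0.1% ammonium acetate, and run by UPLC-MS/MS using MRM at m/z 460.1→214.2. Analysis was non-compartmental: t1/2 = 0.693/λz, AUC by linear trapezoidal rule, BLQ values before Cmax set to zero.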

[3] = cited from earlier work

Compound: Cc1nn(Cc2ccc(Br)cc2)c(C)c1NC(=O)CSc1ccccc1 [KM-819]
- AUC0–24, geometric mean (CV%) ([1]; 30 mg QD, day 1, young): 1,761 (21.3) ng·h/mL
- Cmax, geometric mean (CV%) ([1]; 30 mg QD, day 1, young): 512.0 (30.9) ng/mL
- Tmax, median (min–max) ([1]; 30 mg QD, day 1, young): 2.00 (1.00–6.00) h
- CSF KM-819 concentration ([1]; 30 mg QD): no CSF KM-819 concentrations were measurable
- AUCtau, geometric mean (CV%) ([1]; 30 mg QD, day 7, young): 1,572 (24.8) ng·h/mL
- Cmax,ss, geometric mean (CV%) ([1]; 30 mg QD, day 7, young): 418.5 (51.7) ng/mL
- Tmax,ss, median (min–max) ([1]; 30 mg QD, day 7, young): 2.00 (1.00–6.00) h
- AUC0–24, geometric mean (CV%) ([1]; 100 mg QD, day 1, young): 3,735 (38.5) ng·h/mL
- Cmax, geometric mean (CV%) ([1]; 100 mg QD, day 1, young): 1,009 (33.0) ng/mL
- Tmax, median (min–max) ([1]; 100 mg QD, day 1, young): 2.00 (1.00–4.00) h
- mean CSF/Cmax ratio ([1]; 100 mg QD, day 7, CSF 1 hour postdose): 0.067%
- AUCtau, geometric mean (CV%) ([1]; 100 mg QD, day 7, young): 3,477 (17.9) ng·h/mL
- Cmax,ss, geometric mean (CV%) ([1]; 100 mg QD, day 7, young): 1,012 (39.5) ng/mL
- Cmin,ss, geometric mean (CV%) ([1]; 100 mg QD, day 7, young): 9.983 (31.1) ng/mL
- Tmax,ss, median (min–max) ([1]; 100 mg QD, day 7, young): 3.00 (1.00–4.00) h
- Cmax,ss in elderly relative to young ([1]; 200 mg QD for 7 days, day 7): 191%
- plasma exposure (AUCtau) in elderly relative to young ([1]; 200 mg QD for 7 days, day 7): 102%
- AUC0–24, geometric mean (CV%) ([1]; 200 mg QD, day 1, elderly): 17,590 (53.3) ng·h/mL
- Cmax, geometric mean (CV%) ([1]; 200 mg QD, day 1, elderly): 3,542 (76.4) ng/mL
- Tmax, median (min–max) ([1]; 200 mg QD, day 1, elderly): 2.00 (1.00–6.00) h
- AUC0–24, geometric mean (CV%) ([1]; 200 mg QD, day 1, young): 6,485 (62.2) ng·h/mL
- Cmax, geometric mean (CV%) ([1]; 200 mg QD, day 1, young): 1,465 (77.2) ng/mL
- Tmax, median (min–max) ([1]; 200 mg QD, day 1, young): 3.00 (2.00–6.00) h
- mean CSF/Cmax ratio ([1]; 200 mg QD, day 7, CSF 1 hour postdose, elderly): 0.032%
- mean CSF/Cmax ratio ([1]; 200 mg QD, day 7, CSF 1 hour postdose, young): 0.074%
- AUCtau, geometric mean (CV%) ([1]; 200 mg QD, day 7, elderly): 16,250 (34.1) ng·h/mL
- Cmax,ss, geometric mean (CV%) ([1]; 200 mg QD, day 7, elderly): 3,231 (52.5) ng/mL
- Cmin,ss, geometric mean (CV%) ([1]; 200 mg QD, day 7, elderly): 44.82 (48.3) ng/mL
- Tmax,ss, median (min–max) ([1]; 200 mg QD, day 7, elderly): 2.00 (1.00–4.00) h
- AUCtau, geometric mean (CV%) ([1]; 200 mg QD, day 7, young): 8,023 (7.7) ng·h/mL
- Cmax,ss, geometric mean (CV%) ([1]; 200 mg QD, day 7, young): 1,111 (64.3) ng/mL
- Cmin,ss, geometric mean (CV%) ([1]; 200 mg QD, day 7, young): 32.44 (19.4) ng/mL
- Tmax,ss, median (min–max) ([1]; 200 mg QD, day 7, young): 4.00 (4.00–4.00) h
- AUC0–24, geometric mean (CV%) ([1]; 400 mg QD, day 1, young): 11,260 (37.1) ng·h/mL
- Cmax, geometric mean (CV%) ([1]; 400 mg QD, day 1, young): 3,163 (50.7) ng/mL
- Tmax, median (min–max) ([1]; 400 mg QD, day 1, young): 2.00 (1.00–6.00) h
- mean CSF/Cmax ratio ([1]; 400 mg QD, day 7, CSF 1 hour postdose): 0.049%
- AUCtau, geometric mean (CV%) ([1]; 400 mg QD, day 7, young): 19,530 (96.4) ng·h/mL
- Cmax,ss, geometric mean (CV%) ([1]; 400 mg QD, day 7, young): 3,172 (37.9) ng/mL
- Cmin,ss, geometric mean (CV%) ([1]; 400 mg QD, day 7, young): 75.14 (28.4) ng/mL
- Tmax,ss, median (min–max) ([1]; 400 mg QD, day 7, young): 2.00 (0.50–4.00) h
- dose proportionality of plasma exposure (AUC) after repeated dosing ([1]; 30–400 mg QD for 7 days, day 7): approximately dose-proportional; also recorded: dose-proportional increase
- variability (CV%) of AUCtau and Cmax,ss ([1]; MAD): up to 96%
- dose proportionality of AUC and Cmax after a single dose ([1]; MAD, day 1): less than dose-proportional increase
- dose proportionality of Cmax after repeated dosing ([1]; MAD, day 7): less than dose-proportional increase
- dose proportionality of Cmin after repeated dosing ([1]; MAD, day 7): slightly more than dose-proportional increase
- Estimated mean slope, dose proportionality power model, Cmin,ss ([1]; MAD, day 7, N=21): 1.1852
- mean CSF/Cmax ratio ([1]; each cohort): less than 0.1%
- time to steady-state (trough) concentrations ([1]; repeated QD dosing, each group): 5 days
- CSF KM-819 concentration ([1]; ≥100 mg QD): measurable in more than half of the CSF samples
- variability (CV%) of AUCinf and Cmax ([2]; SAD): up to 55%
- dose proportionality of plasma exposure (AUC and Cmax) after a single dose ([2]; SAD, 10–400 mg): less than dose-proportional increase
- 24-hour recovery in urine (percent of dose) ([2]; SAD, all subjects): less than 1%
- AUCinf, geometric mean (CV%) ([2]; single 10 mg, young): 594.2 (24.4) ng·h/mL
- AUClast, geometric mean (CV%) ([2]; single 10 mg, young): 583.4 (24.5) ng·h/mL
- CL/F, geometric mean (CV%) ([2]; single 10 mg, young): 16,830 (24.4) mL/h
- Cmax, geometric mean (CV%) ([2]; single 10 mg, young): 244.1 (31.4) ng/mL
- Tmax, median (min–max) ([2]; single 10 mg, young): 1.50 (0.50–2.00) h
- t1/2, geometric mean (CV%) ([2]; single 10 mg, young): 1.786 (28.3) h
- tlag, median (min–max) ([2]; single 10 mg, young): 0.00 (0.00–0.25) h
- AUCinf, geometric mean (CV%) ([2]; single 30 mg, young): 1,731 (17.3) ng·h/mL
- AUClast, geometric mean (CV%) ([2]; single 30 mg, young): 1,705 (17.1) ng·h/mL
- CL/F, geometric mean (CV%) ([2]; single 30 mg, young): 17,340 (17.3) mL/h
- Cmax, geometric mean (CV%) ([2]; single 30 mg, young): 503.6 (28.0) ng/mL
- Tmax, median (min–max) ([2]; single 30 mg, young): 1.00 (0.50–2.00) h
- t1/2, geometric mean (CV%) ([2]; single 30 mg, young): 4.791 (25.0) h
- tlag, median (min–max) ([2]; single 30 mg, young): 0.00 (0.00–0.00) h
- AUCinf, geometric mean (CV%) ([2]; single 100 mg, young): 4,872 (30.8) ng·h/mL
- AUClast, geometric mean (CV%) ([2]; single 100 mg, young): 4,306 (31.1) ng·h/mL
- CL/F, geometric mean (CV%) ([2]; single 100 mg, young): 20,530 (30.8) mL/h
- Cmax, geometric mean (CV%) ([2]; single 100 mg, young): 1,152 (36.7) ng/mL
- Tmax, median (min–max) ([2]; single 100 mg, young): 2.00 (1.00–4.00) h
- t1/2, geometric mean (CV%) ([2]; single 100 mg, young): 9.159 (41.2) h
- tlag, median (min–max) ([2]; single 100 mg, young): 0.00 (0.00–0.00) h
- AUC higher in elderly than in young ([2]; single 200 mg): 49%
- Cmax, elderly compared with young ([2]; single 200 mg): similar
- t1/2 higher in elderly than in young ([2]; single 200 mg): 17%
- AUCinf, geometric mean (CV%) ([2]; single 200 mg, elderly): 10,970 (9.8) ng·h/mL
- AUClast, geometric mean (CV%) ([2]; single 200 mg, elderly): 10,840 (10.3) ng·h/mL
- CL/F, geometric mean (CV%) ([2]; single 200 mg, elderly): 18,230 (9.8) mL/h
- Cmax, geometric mean (CV%) ([2]; single 200 mg, elderly): 1,766 (26.0) ng/mL
- Tmax, median (min–max) ([2]; single 200 mg, elderly): 2.00 (1.0–4.00) h
- t1/2, geometric mean (CV%) ([2]; single 200 mg, elderly): 10.55 (28.5) h
- tlag, median (min–max) ([2]; single 200 mg, elderly): 0.00 (0.00–0.00) h
- AUCinf, geometric mean (CV%) ([2]; single 200 mg, young): 7,338 (51.9) ng·h/mL
- AUClast, geometric mean (CV%) ([2]; single 200 mg, young): 7,637 (47.7) ng·h/mL
- CL/F, geometric mean (CV%) ([2]; single 200 mg, young): 27,260 (51.9) mL/h
- Cmax, geometric mean (CV%) ([2]; single 200 mg, young): 1,879 (55.3) ng/mL
- Tmax, median (min–max) ([2]; single 200 mg, young): 2.00 (1.00–4.00) h
- t1/2, geometric mean (CV%) ([2]; single 200 mg, young): 9.010 (71.6) h
- tlag, median (min–max) ([2]; single 200 mg, young): 0.00 (0.00–0.25) h
- AUCinf, geometric mean (CV%) ([2]; single 400 mg, young): 12,640 (36.1) ng·h/mL
- AUClast, geometric mean (CV%) ([2]; single 400 mg, young): 12,210 (33.3) ng·h/mL
- CL/F, geometric mean (CV%) ([2]; single 400 mg, young): 31,650 (36.1) mL/h
- Cmax, geometric mean (CV%) ([2]; single 400 mg, young): 2,767 (43.4) ng/mL
- Tmax, median (min–max) ([2]; single 400 mg, young): 4.00 (2.00–4.00) h
- t1/2, geometric mean (CV%) ([2]; single 400 mg, young): 8.527 (63.2) h
- tlag, median (min–max) ([2]; single 400 mg, young): 0.00 (0.00–0.00) h
- no observed adverse effect level (NOAEL) ([3]; 4-week rat toxicology study): 500 mg/kg/day
- adverse effects after repeated administration ([3]; 4 weeks, up to 500 mg/kg/day): did not show adverse effects
